# Compound activity from PubChem.
# An excerpt weighted towards active compounds, which were near 2.9% of everything screened.
# NS3 helicase inh: HCV NS3 helicase inhibition; inhibition, % at 10.9 µM; AID 1800; NS3 helicase DNA unwinding, Cy5 molecular beacon fluorescence; hit rate 0.56% among 290,000;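 active = inhibition above the mean of all tested compounds plus 3 SD, set per campaign, cut at about 35% in these data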;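 also: 0% = DMSO wells and 100% = thioflavine S control wells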
#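 Test system: hepatitis C virus NS3 helicase domain fragment enzyme. Also added: annealed dual-labelled DNA beacon duplex, ATP-started. Timing: 60 min unwinding reaction at 25 °C after ATP addition. Technique: Cy5 fluorescence. Measure: % inhibition of unwinding.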
# A3A deaminase: human APOBEC3A DNA deaminase inhibition; P31941; recombinant A3A, FAM/TAMRA ssDNA deamination fluorescence; inhibition, % at 20 µM; hit rate 0.41% among 330,000; AID 493011;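 active = at least 40% inhibition at 20 µM here, with at most 30% in a related deaminase screen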;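 also: plate controls were A3A with DMSO for no effect and wells lacking A3A enzyme for full effect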
# Target sequence (P31941 whole entry, looked up): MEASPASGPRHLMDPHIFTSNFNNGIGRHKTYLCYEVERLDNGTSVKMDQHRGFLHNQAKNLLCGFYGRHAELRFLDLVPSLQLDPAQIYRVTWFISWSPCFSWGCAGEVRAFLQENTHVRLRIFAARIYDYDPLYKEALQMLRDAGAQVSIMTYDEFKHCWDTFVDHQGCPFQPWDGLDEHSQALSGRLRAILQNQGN
# ABHD5 PLIN5 PPI: inhibitors of human ABHD5-perilipin-5 interaction; Split G. princeps luciferase complementation, luminescence, 4 h; inhibition, % at 4 µM; Q00G26+Q8WTS1; hit rate 0.78% among 360,000;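 active = inhibition above the mean inhibition across every tested compound plus 3 SD, cut at about 22% in these data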;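 also: 0% = DMSO only wells and the 100% control is not disclosed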
# A3G deaminase: inhibitors of human APOBEC3G DNA deaminase; recombinant A3G, ssDNA deamination FAM/TAMRA fluorescence; Q9HC16; hit rate 0.28% among 330,000; inhibition, % at 20 µM;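 active = inhibition of at least 40% at 20 µM, with no more than 30% in the related APOBEC3A deaminase screen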;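 also: plate controls were DMSO wells with A3G for no effect and wells lacking A3G enzyme for full effect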
# core dimer inh: blocks dimerization of HCV core protein. hit rate 0.33% among 300,000. inhibition, % at 5 µM. AID 1899. TR-FRET GST/Flag-core106 dimerization, 1536-well;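 active = inhibition above the mean of all tested compounds plus 3 SD, set per screening campaign, cut at about 45% in these data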
#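 Assay system: Tagged HCV core106 pair (GST and Flag) | Buffer or medium: KF-containing HEPES buffer, pH 7.45, DTT, CHAPS, BSA | Also added: Eu donor and XL665 acceptor anti-tag antibodies | Dosing: One concentration, 5 µM, in 0.5% DMSO | Timing: 4 h at 22.5 °C | Technique: TR-FRET 671 and 617 nm emission | Repeats: Singlicate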
# PRMT1 inh: blocks human protein arginine methyltransferase 1 | recombinant PRMT1, activity-based probe fluorescence polarization | AID 652257 | Q99873 | inhibition, % at 2.79 µM | hit rate 1.3% among 370,000;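 active = inhibition above about 21% made by adding two undisclosed values, limit read from the data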
# NS3 helicase cf: confirmation of Hepatitis C virus NS3 helicase inhibitors. inhibition, % at 10.9 µM. NS3 helicase DNA unwinding, Cy5 molecular beacon fluorescence. shares compounds with NS3 helicase inh. hit rate 31% among 1,600;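 active = inhibition above the mean of all tested compounds plus 3 SD, cutoff set per campaign, cut at about 36% in these data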
# DNA FID counter: displaces DNA intercalator in HCV helicase counter-screen; inhibition, % at 7.9 µM; hit rate 4% among 1,600; AID 1945; shares compounds with NS3 helicase inh; DNA fluorescent intercalator displacement, fluorescence; in the data active = inhibition above about 37%;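 also: 0% = vehicle and 100% = reference compound; higher means more displacement of ethidium bromide from the DNA hairpin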
# DNA FID DR: counter-screen for HCV NS3 helicase inhibitors: DNA intercalator displacement dose response; shares compounds with NS3 helicase inh; fluorescent intercalator displacement from DNA, fluorescence; IC50, µM; 120 tested, under 10 active; AID 2172; call rule not given here
# An asterisk follows results filed as active; . = no result given.
SMILES,NS3 helicase inh,A3A deaminase,ABHD5 PLIN5 PPI,A3G deaminase,core dimer inh,PRMT1 inh,NS3 helicase cf,DNA FID counter,others
O=C(CCN1C(=O)/C(=C/c2cccs2)SC1=S)Nc1cccc(C(=O)O)c1,36*,1,-5,3,-1,1,58*,4,
CCn1ccc(C(=O)NC2C(=O)N3C(C(=O)O)=C(C)CSC23)n1 (stereo not drawn),6,2,-7,-1,-4,7,.,.,
Cc1cccc(OCc2nnc(SCC(=O)NC3CCCCC3)n2C)c1,1,-3,-1,2,1,-4,.,.,
CC(=O)c1ccc(C2CC(OCCF)=CC(=O)O2)cc1 (stereo not drawn),.,.,1,.,.,-3,.,.,
CCN(CC)S(=O)(=O)c1cccc(C(=O)N/N=C2\CC(=O)CC(C)(C)C2)c1,6,-3,0,-10,5,17,.,.,
CC(C)(C)c1ccc2c(c1)OC(C(=O)N/N=C/c1ccc([N+](=O)[O-])o1)CO2 (stereo not drawn),51*,4,-3,7,7,0,-17,2,
COc1ccc(C(=O)c2[nH]c(N)c(C(=O)c3c[nH]c4ccccc34)c2-c2ccc(OC)cc2)cc1,.,.,.,.,.,7,.,.,
O=C(CNS(=O)(=O)Cc1ccccc1)NNc1ccccc1,.,.,0,.,.,4,.,.,
COc1ccc(-c2cnc(SCC(=O)Nc3nc(C(C)(C)C)cs3)n2Cc2ccco2)cc1,52*,-5,3,-2,32,1,-6,-27,
O=C(Nc1ccccc1)[C@@H]1[C@@H]2C(=O)N(c3ccc(F)cc3)C(=O)[C@@H]2[C@H]2C=CC=NN21,61*,-1,2,12,3,4,-19,-7,
CC(/C=C1\SC(=S)N(NS(=O)(=O)c2ccc(C)cc2)C1=O)=C\c1ccccc1,43*,-1,-1,-4,12,7,86*,1,
CC(CC(=O)Nc1ccc(Cl)c(S(=O)(=O)N2CCOCC2)c1)c1ccccc1 (stereo not drawn),.,2,2,0,.,1,.,.,
S=c1[nH]nc(-c2c[nH]c3ccccc23)o1,13,3,1,5,-16,9,.,.,
CC(C)(Oc1ccc(-c2ccco2)cc1)C(=O)O,41*,17,.,12,1,.,30,3,
COc1cc(/C=N/Nc2ccc(Cl)c(C(=O)O)c2)ccc1OC(=O)c1ccco1,38*,-3,-1,0,-2,4,65*,-12,
COC(=O)[C@@]1(C(C)C)N=C(c2cc(OC)c(OC)c(OC)c2)[C@]2(O1)C(=O)N(Cc1ccc(OC)cc1)c1ccc(Br)cc12,.,.,-1,.,.,-6,.,.,
Cc1cc(-n2c(C)cc(C(=O)CSc3ccc4c(c3)OCCO4)c2C)no1,37*,0,-20,0,5,22*,0,-23,
Cc1ccc(S(=O)(=O)N2[C@@H](CCO)OC[C@H]2C(C)C)cc1,.,.,0,.,.,-2,.,.,
CC(=O)c1cccc(NC(=O)Cc2cccs2)c1,16,10,-3,-7,20,3,.,.,
Brc1ccc(-c2csc(NNC3=NCCCCC3)n2)cc1,-27,1,-11,1,-3,12,.,.,
Oc1ccc(N=Nc2cccc(C(F)(F)F)c2)cc1C=Nc1ccc(N2CCOCC2)cc1,45*,3,-14,0,-3,1,1,39*,
Cn1cccc1CC(=O)NNC(=S)Nc1ccc(Cl)cc1,36*,3,-2,-4,-9,6,-9,10,
COc1ccccc1NC(=O)CCCCC(=O)Nc1ccccc1OC,4,-3,-1,-3,2,-1,.,.,
O=C(CN1C(=O)CSc2ccc(S(=O)(=O)N3CCCCC3)cc21)NCc1ccccc1Cl,2,-3,-3,-3,5,-5,.,.,
